From ChEMBL document CHEMBL5154735, “Interaction of A3 adenosine receptor ligands with the human multidrug transporter ABCG2” (Eur J Med Chem, 2022)

Assays:
[1] = biological target: T1, ABCG2 (Homo sapiens, UniProt Q9UNQ0); test: Activation of human ABCG2-mediated ATPase activity preincubated for 2 mins followed by ATP addition at 2.5 uM and measured after 20 mins by colorimetric assay relative to control; settings: read-out: Activity
T1 sequence (Q9UNQ0 whole entry): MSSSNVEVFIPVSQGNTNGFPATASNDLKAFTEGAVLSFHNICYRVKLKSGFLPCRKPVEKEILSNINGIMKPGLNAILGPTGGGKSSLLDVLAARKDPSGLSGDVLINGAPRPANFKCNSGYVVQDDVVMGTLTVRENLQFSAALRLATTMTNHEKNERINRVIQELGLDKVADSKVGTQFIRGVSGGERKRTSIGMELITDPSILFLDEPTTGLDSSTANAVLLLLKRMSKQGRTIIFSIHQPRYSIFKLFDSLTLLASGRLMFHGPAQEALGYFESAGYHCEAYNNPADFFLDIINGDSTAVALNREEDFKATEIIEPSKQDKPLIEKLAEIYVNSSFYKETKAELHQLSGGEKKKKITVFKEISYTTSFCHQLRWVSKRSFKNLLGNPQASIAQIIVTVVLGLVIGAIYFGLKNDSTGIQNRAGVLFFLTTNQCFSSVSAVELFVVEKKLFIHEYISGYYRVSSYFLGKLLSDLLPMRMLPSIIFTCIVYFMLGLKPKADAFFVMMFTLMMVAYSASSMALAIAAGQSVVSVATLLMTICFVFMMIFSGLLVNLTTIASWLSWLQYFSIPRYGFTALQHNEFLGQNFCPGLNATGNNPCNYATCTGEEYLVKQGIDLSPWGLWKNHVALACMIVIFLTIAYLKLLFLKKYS
How it was run: (§1)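 Total membrane vesicles from High-Five insect cells expressing human ABCG2 (hypotonic lysis, differential centrifugation), 10 μg protein/tube, in MES-Tris pH 6.8 buffer with KCl, MgCl2, NaN3, EGTA, ouabain, DTT. Compound in DMSO added ± sodium orthovanadate (0.3 mM), DMSO control. Preincubated 2 min at 37°C, then 5 mM ATP, 20 min. SDS stop, Pi measured colorimetrically. Three independent experiments in duplicate, mean ± SE.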

[2] = biological target: T2, Broad substrate specificity ATP-binding cassette transporter ABCG2 (Homo sapiens, UniProt Q9UNQ0); test: Activation of human ABCG2-mediated ATPase activity preincubated for 2 mins followed by ATP addition and measured after 20 mins by colorimetric assay; how it was run: as §1
T2 sequence (Q9UNQ0 whole entry): T1 sequence (Q9UNQ0 whole entry)

[3] = biological target: T1, ABCG2; test: Inhibition of human ABCG2 in human R5 cells assessed as inhibition of mitoxantrone efflux at 10 uM measured by flow cytometric analysis relative to control; type: cell-based; settings: probe mitoxantrone
How it was run: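 HEK293 cells transfected with full-length ABCG2 (R-5) or empty pcDNA vector, grown in MEM with 10% FBS and 2 mg/ml G418. Cells incubated in IMDM with 5% FBS, 5 μM mitoxantrone (final) ± compound, 37°C for 45 min. Washed in cold IMDM, resuspended in cold PBS with 1% BSA, read by flow cytometry.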

[4] = biological target: T1, ABCG2; test: Effect on human ABCG2 transporter preincubated for 2 mins followed by ATP addition assessed as basal ATPase activity at 100 nM and measured after 20 mins by colorimetric assay relative to control; settings: read-out: Activity; how it was run: as §1
[5] = biological target: T1, ABCG2; test: Activation of human ABCG2-mediated ATPase activity preincubated for 2 mins followed by ATP addition at 2.5 M and measured after 20 mins by colorimetric assay relative to control; parameters: dose or concentration left out as unconfirmed; settings: read-out: Activity; how it was run: as §1
[6] = biological target: T1, ABCG2; test: Activation of human ABCG2-mediated ATPase activity preincubated for 2 mins followed by ATP addition at 10 M and measured after 20 mins by colorimetric assay relative to control; parameters: dose or concentration left out as unconfirmed; settings: read-out: Activity; how it was run: as §1
[7] = biological target: T1, ABCG2; test: Activation of human ABCG2-mediated ATPase activity preincubated for 2 mins followed by ATP addition at 100 nM and measured after 20 mins by colorimetric assay relative to control; settings: read-out: Activity; how it was run: as §1
[8] = biological target: T3, Adenosine receptor A3 (Homo sapiens, UniProt P0DMS8); test: Binding affinity towards human adenosine A3 receptor
T3 sequence (P0DMS8 whole entry): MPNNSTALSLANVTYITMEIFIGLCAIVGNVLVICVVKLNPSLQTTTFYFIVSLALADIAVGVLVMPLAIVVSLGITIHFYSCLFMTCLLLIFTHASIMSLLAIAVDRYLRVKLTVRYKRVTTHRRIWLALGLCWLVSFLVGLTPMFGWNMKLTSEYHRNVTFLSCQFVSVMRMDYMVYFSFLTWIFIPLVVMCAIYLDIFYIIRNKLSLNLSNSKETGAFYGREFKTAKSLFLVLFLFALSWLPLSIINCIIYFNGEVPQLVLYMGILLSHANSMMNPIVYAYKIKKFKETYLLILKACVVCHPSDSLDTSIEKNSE

Row | Compound | activity at 20 min, 0.1 µM [4] [%] | activity at 20 min, 0.1 µM [7] [%] | also measured
1 | CNC(=O)C12CC1[C@@H](n1cnc3c(N[C@@H]4C[C@H]4c4ccc(F)c(F)c4)nc(C#Cc4cccc(F)c4)nc31)[C@H](O)[C@@H]2O (single isomer, unassigned) |  |  | activity at 20 min, 2.5 µM [1]: 74.8%; EC50 [2]: 13 nM; inhibition at 10 µM [3]: 97.4%
2 | CCOC(=O)C12CC1[C@@H](n1ccc3c(NC)nc(I)nc31)[C@H](O)[C@@H]2O (single isomer, unassigned) | ≤ 30 |  | 
3 | CCOC(=O)C12CC1[C@@H](n1cnc3c(NC)cc(C#Cc4ccc(Cl)s4)nc31)[C@H](O)[C@@H]2O (single isomer, unassigned) | ≤ 30 |  | 
4 | CCCCOC(=O)C12CC1[C@@H](n1cnc3c(NC)nc(C#Cc4ccc(Cl)s4)nc31)[C@H](O)[C@@H]2O (single isomer, unassigned) | ≤ 30 |  | 
5 | CNC(=O)C12CC1[C@@H](n1cnc3c(NCc4cccc(Cl)c4)nc(C#Cc4ccc(Cl)s4)nc31)[C@H](O)[C@@H]2O (single isomer, unassigned) |  |  | activity at 20 min [5]: 97.5%; activity at 20 min [6]: 92.9%
6 | CNC(=O)C12CC1[C@@H](n1cnc3c(NC)nc(C#Cc4ccc(Cl)s4)nc31)[C@H](O)[C@@H]2O (single isomer, unassigned) |  |  | activity at 20 min [5]: 59.2%
7 | CCOC(=O)C12CC1[C@@H](n1ccc3c(NC4CC4)nc(C#Cc4ccccc4)nc31)[C@H](O)[C@@H]2O (single isomer, unassigned) | ≤ 30 |  | 
8 | CNc1nc(C#Cc2ccc(Cl)s2)nc2c1ncn2[C@@H]1C2CC2(C(=O)OC)[C@@H](O)[C@H]1O (single isomer, unassigned) |  |  | activity at 20 min [5]: 89.1%; activity at 20 min [6]: 79%
9 | CNc1nc(C#Cc2ccc(Cl)s2)nc2c1ncn2[C@@H]1C2CC2(C(=O)Oc2ccccc2)[C@@H](O)[C@H]1O (single isomer, unassigned) |  | 50.3 | 
10 | CCOC(=O)C12CC1[C@@H](n1ccc3c(NCCCc4ccc(OC)c(O)c4)nc(C#Cc4ccccc4)nc31)[C@H](O)[C@@H]2O (single isomer, unassigned) |  | 55.9 | Ki [8]: ≥ 99 nM
11 | CCCNc1nc(C#Cc2ccc(Cl)s2)nc2c1ncn2[C@@H]1C2CC2(C(=O)NC)[C@@H](O)[C@H]1O (single isomer, unassigned) |  |  | activity at 20 min [5]: 77.9%; activity at 20 min [6]: 40%
12 | CNC(=O)[C@H]1O[C@@H](n2cnc3c(NCc4cccc(I)c4)nc(Cl)nc32)[C@H](O)[C@@H]1O [NAMODENOSON] |  |  | EC50 [2]: 1420 nM; activity at 20 min [5]: 101%; activity at 20 min [6]: 69.9%

Now from value to molecule, other results behind:

Row | activity at 20 min, 0.1 µM [4] [%] | activity at 20 min, 0.1 µM [7] [%] | Compound | also measured
13 | ≤ 30 |  | CCOC(=O)C12CC1[C@@H](n1ccc3c(NC)nc(C#Cc4ccccc4)nc31)[C@H](O)[C@@H]2O (single isomer, unassigned) | 
14 |  | 33.9 | CCCOC(=O)C12CC1[C@@H](n1cnc3c(NC)nc(C#Cc4ccc(Cl)s4)nc31)[C@H](O)[C@@H]2O (single isomer, unassigned) | 
15 |  | 64.3 | CCOC(=O)C12CC1[C@@H](n1cnc3c(NCCc4ccc(OC)c(O)c4)nc(C#Cc4ccc(Cl)s4)nc31)[C@H](O)[C@@H]2O (single isomer, unassigned) | 
16 |  | 45.5 | CCOC(=O)C12CC1[C@@H](n1ccc3c(NCCCc4ccccc4)nc(C#Cc4ccc(Cl)s4)nc31)[C@H](O)[C@@H]2O (single isomer, unassigned) | 
17 |  | 41 | CCOC(=O)C12CC1[C@@H](n1ccc3c(NC)nc(C#Cc4ccc(Cl)s4)nc31)[C@H](O)[C@@H]2O (single isomer, unassigned) | 
18 | ≤ 30 |  | CNc1nc(C#Cc2ccc(Cl)s2)nc2c1ncn2[C@@H]1C2CC2(C(=O)OCCC2CCCCC2)[C@@H](O)[C@H]1O (single isomer, unassigned) | 
19 | ≤ 30 |  | CNc1nc(C#Cc2ccc(Cl)s2)nc2c1ncn2[C@@H]1C2CC2(C(=O)OC(C)C)[C@@H](O)[C@H]1O (single isomer, unassigned) | 
20 | ≤ 30 |  | CNc1nc(C#Cc2ccc(Cl)s2)nc2c1ncn2[C@@H]1C2CC2(C(=O)OCCC(C)C)[C@@H](O)[C@H]1O (single isomer, unassigned) | 
